Data: ChEMBL document CHEMBL5375970, “Discovery of Potent and Selective WDR5 Proteolysis Targeting Chimeras as Potential Therapeutics for Pancreatic Cancer” (J Med Chem, 2023)
Calls of active or inactive are those of the source. The calls are words filed in the database; no cut-off is given here.

How the values were obtained:
Type in all cases: cell-based
[1] = target: T1, Protein cereblon/WD repeat-containing protein 5 (Homo sapiens) (UniProt P61964+Q96SW2); experiment: PROTAC activity at CRBN/WDR5 in human MV4-11 cells assessed as degradation of WDR5 protein at 0.01 to 5 uM incubated for 18 hrs by Western blotting analysis; conditions: dose 0.01-5 µM
Procedure, shortened: (§1)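 MV4;11 cells (RPMI 1640, 10% FBS) and MIA PaCa-2 cells (DMEM, 10% FBS) treated with DMSO or compound for 18 h. Whole-cell lysates immunoblotted for WDR5, IKZF1 (MV4;11 only) and LIMD1 (MV4;11 only), with tubulin as loading control and fluorescent secondary antibodies. Representative of at least two independent experiments.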

[2] = target: T2, Cereblon/Ikaros (Homo sapiens) (UniProt Q96SW2+Q13422); experiment: PROTAC activity at CRBN/IKZF1 in human MV4-11 cells assessed as degradation of IKZF1 protein at 0.01 to 5 uM incubated for 18 hrs by Western blotting analysis; conditions: dose 0.01-5 µM; procedure, shortened: as §1
[3] = target: T1, Protein cereblon/WD repeat-containing protein 5 (Homo sapiens); experiment: PROTAC activity at CRBN/WDR5 in human MIA PaCa-2 cells assessed as degradation of WDR5 protein at 0.01 to 5 uM incubated for 18 hrs by Western blotting analysis; conditions: dose 0.01-5 µM; procedure, shortened: as §1
[4] = target: von Hippel-Lindau disease tumor suppressor/WD repeat-containing protein 5 (Homo sapiens, UniProt P61964+P40337); experiment: PROTAC activity at human VHL/human WDR5 wild type expressed in HEK293T cells assessed as degradation of WDR5 protein incubated for 3 days by Western blotting analysis; conditions: time 3.0 day
Procedure, shortened: (§2)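 HEK293T cells were lentivirally transduced with doxycycline-inducible (1 μg/mL) 3×FLAG WDR5 wild type, K32R or K296R and selected with puromycin for 4 days. The stable lines were treated with a concentration series for 72 h. Lysates were run on 4–12% SDS-PAGE and immunoblotted for WDR5 with a vinculin loading control, with at least two independent experiments.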

[5] = system: von Hippel-Lindau disease tumor suppressor/WD repeat-containing protein 5 (Homo sapiens), P61964+P40337 [K296R]; experiment: PROTAC activity at human VHL/human WDR5 K296R mutant expressed in HEK293T cells assessed as degradation of WDR5 protein at 0.25 to 5 uM incubated for 3 days by Western blotting analysis; conditions: dose 0.25-5 µM, time 3.0 day; procedure, shortened: as §2
[6] = system: von Hippel-Lindau disease tumor suppressor/WD repeat-containing protein 5 (Homo sapiens), P61964+P40337 [K32R]; experiment: PROTAC activity at human VHL/human WDR5 K32R mutant expressed in HEK293T cells assessed as degradation of WDR5 protein at 0.25 to 5 uM incubated for 3 days by Western blotting analysis; conditions: dose 0.25-5 µM, time 3.0 day; procedure, shortened: as §2
[7] = target: T2, Cereblon/Ikaros (Homo sapiens); experiment: PROTAC activity at CRBN/IKZF1 in human MV4-11 cells assessed as degradation of IKZF1 protein at 0.5 uM incubated for 18 hrs by Western blotting analysis; procedure, shortened: as §1
[8] = target: T1, Protein cereblon/WD repeat-containing protein 5 (Homo sapiens); experiment: PROTAC activity at CRBN/WDR5 in human MV4-11 cells assessed as degradation of WDR5 protein at 2 uM incubated for 18 hrs by Western blotting analysis; procedure, shortened: as §1
[9] = target: T2, Cereblon/Ikaros (Homo sapiens); experiment: PROTAC activity at CRBN/IKZF1 in human MV4-11 cells assessed as degradation of IKZF1 protein at 2 uM incubated for 18 hrs by Western blotting analysis; procedure, shortened: as §1
[10] = target: T1, Protein cereblon/WD repeat-containing protein 5 (Homo sapiens); experiment: PROTAC activity at CRBN/WDR5 in human MV4-11 cells assessed as degradation of WDR5 protein at 0.5 uM incubated for 18 hrs by Western blotting analysis; procedure, shortened: as §1
[11] = target: T3, Protein cereblon/LIM domain-containing protein 1 (Homo sapiens) (UniProt Q96SW2+Q9UGP4); experiment: PROTAC activity at CRBN/LIMD1 in human MV4-11 cells assessed as degradation of […] protein at 2 uM incubated for 18 hrs by Western blotting analysis; procedure, shortened: as §1
[12] = target: T3, Protein cereblon/LIM domain-containing protein 1 (Homo sapiens); experiment: PROTAC activity at CRBN/LIMD1 in human MV4-11 cells assessed as degradation of […] protein at 0.5 uM incubated for 18 hrs by Western blotting analysis; procedure, shortened: as §1

Structure (SMILES)	Activity [1]	Activity [2]	Activity [3]	Activity [4]	Activity [5]	Activity [6]	Activity [7]	Activity [8]	Activity [9]	Activity [10]	Activity [11]	Activity [12]
C[C@@H]1CN(c2ccc(-c3cc(C(=O)NCCCCCCCNC(=O)COc4cccc5c4C(=O)N(C4CCC(=O)NC4=O)C5=O)ccc3F)cc2NC(=O)c2c[nH]c(=O)cc2C(F)(F)F)C[C@H](C)N1C (stereo partly specified)	Active	inactive	Active	–	–	–	–	–	–	–	–	–
Cc1ncsc1-c1ccc([C@H](C)NC(=O)[C@@H]2C[C@@H](O)CN2C(=O)[C@@H](NC(=O)CNC(=O)c2ccc(F)c(-c3ccc(N4C[C@@H](C)N(C)[C@@H](C)C4)c(NC(=O)c4c[nH]c(=O)cc4C(F)(F)F)c3)c2)C(C)(C)C)cc1	–	–	–	Dose-Dependent Effect	inactive	Active	–	–	–	–	–	–
CN1CCN(c2ccc(-c3cccc(CN4CCN(CCNC(=O)CCCCCCCNC(=O)COc5cccc6c5C(=O)N(C5CCC(=O)NC5=O)C6=O)CC4)c3)cc2NC(=O)c2c[nH]c(=O)cc2C(F)(F)F)CC1 (stereo unspecified)	Active	inactive	Active	–	–	–	inactive	Active	inactive	Active	inactive	inactive
CN1CCN(c2ccc(-c3cccc(CN4CCN(CCNC(=O)CCCCNC(=O)COc5cccc6c5C(=O)N(C5CCC(=O)NC5=O)C6=O)CC4)c3)cc2NC(=O)c2c[nH]c(=O)cc2C(F)(F)F)CC1 (stereo unspecified)	–	–	–	–	–	–	inactive	Active	inactive	Active	inactive	inactive
